Experimental data taken from ChEMBL document CHEMBL1641445, “Synthesis, antiprotozoal, antimicrobial, β-hematin inhibition, cytotoxicity and methemoglobin (MetHb) formation activities of bis(8-aminoquinolines)” (Bioorg Med Chem, 2011).
Active and inactive are the calls of the source. No cut-off for these calls is given here.

Legend:
[1] = Hematotoxicity against RBC assessed as formation of methemoglobin at 20 ug/ml relative to control; assay type: cell-based; details: erythrocyte
How it was run: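 Metabolism-linked methemoglobin toxicity in vitro. Percent MetHb formation was determined at 20 µg/mL of compound relative to vehicle control.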

[2] = system: Plasmodium falciparum; test: Antimalarial activity against chloroquine-sensitive Plasmodium falciparum D6 by LDH assay; assay type: functional, organism-based
How it was run: (§1)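 Antiplasmodial activity was measured in vitro against P. falciparum blood-stage cultures. Read-out was parasite lactate dehydrogenase (LDH) activity, with IC50 values expressed in µg/mL. The same protocol was used for the D6 and W2 strains.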

[3] = system: Vero; test: Cytotoxicity against african green monkey Vero cells up to 10 ug/ml by neutral red assay; assay type: cell-based; details: chlorocebus sabaeus
How it was run: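 Vero (monkey kidney) cells were exposed up to a highest concentration of 10 µg/mL. Viability was read by neutral red uptake.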

[4] = Inhibition of beta-hematin formation; assay type: functional
[5] = system: Leishmania donovani; test: Antileishmanial activity against promastigotes of Leishmania donovani by alamar blue assay; assay type: functional, organism-based; details: for IC50: read-out: IC50
[6] = system: Staphylococcus aureus; test: Antibacterial activity against methicillin-resistant Staphylococcus aureus ATCC 43300 by CLSI method; assay type: functional, organism-based
How it was run: (§2)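 Broth dilution method (NCCLS M7-A5). […] MIC is the lowest concentration allowing no detectable growth. MBC is the lowest concentration killing the organism. Highest test concentration was 20 µg/mL.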

[7] = system: Mycobacterium intracellulare; test: Antibacterial activity against Mycobacterium intracellular ATCC 23068 by CLSI method; assay type: functional, organism-based
[8] = system: Mycobacterium intracellulare; test: Antibacterial activity against Mycobacterium intracellular ATCC 23068 at 20 ug/ml by CLSI method; assay type: functional, organism-based
[9] = system: Staphylococcus aureus; test: Antibacterial activity against methicillin-resistant Staphylococcus aureus ATCC 43300 at 20 ug/ml by CLSI method; assay type: functional, organism-based; how it was run: as §2
[10] = system: Plasmodium berghei; test: Antimalarial activity against Plasmodium berghei infected in mouse assessed as complete elimination of malaria parasites from animals at 50 mg/kg, po qd for 4 days measured up to 60 days; assay type: functional, organism-based; design: dose 50 mg/kg
How it was run: (§3)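 Rodent P. berghei (sensitive strain) blood-schizontocidal model, 6 mice per group. Compounds were given orally once daily for 4 days at 10, 25, 50 or 100 mg/kg/day. Cure meant complete parasite elimination with survival to day D+60.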

[11] = system: Plasmodium berghei; test: Antimalarial activity against Plasmodium berghei infected in mouse assessed as complete elimination of malaria parasites from animals at 100 mg/kg, po qd for 4 days measured up to 60 days; assay type: functional, organism-based; design: dose 100 mg/kg; how it was run: as §3
[12] = system: Candida albicans; test: Antifungal activity against Candida albicans ATCC 90028 at 20 ug/ml; assay type: functional, organism-based
[13] = system: Aspergillus fumigatus; test: Antifungal activity against Aspergillus fumigatus ATCC 90906 at 20 ug/ml; assay type: functional, organism-based
[14] = system: Nakaseomyces glabratus; test: Antifungal activity against Candida glabrata at 20 ug/ml; assay type: functional, organism-based
[15] = system: Pichia kudriavzevii; test: Antifungal activity against Candida krusei at 20 ug/ml; assay type: functional, organism-based
[16] = system: Plasmodium falciparum; test: Antimalarial activity against chloroquine-resistant Plasmodium falciparum W2 by LDH assay; assay type: functional, organism-based; details: Plasmodium falciparum, W2; read-out: IC50; how it was run: as §1
[17] = system: Cryptococcus neoformans; test: Antifungal activity against Cryptococcus neoformans ATCC 90113; assay type: functional, organism-based
[18] = system: Plasmodium berghei; test: Antimalarial activity against Plasmodium berghei infected in mouse assessed as negative parasitemia level at 10 mg/kg, po qd for 4 days measured up to 7 days; assay type: functional, organism-based; design: dose 10 mg/kg
How it was run: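 Mice infected with P. berghei (sensitive strain), 6 per group, dosed orally at 10–100 mg/kg/day × 4. Suppression meant negative parasitemia in all treated animals up to D+7. Survivors were counted at D+60.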

[19] = system: Plasmodium berghei; test: Antimalarial activity against Plasmodium berghei infected in mouse assessed as complete elimination of malaria parasites from animals at 25 mg/kg, po qd for 4 days measured up to 60 days; assay type: functional, organism-based; design: dose 25 mg/kg; how it was run: as §3
[20] = system: Candida albicans; test: Antifungal activity against Candida albicans ATCC 90028; assay type: functional, organism-based
[21] = Plasmodium falciparum, D6, read-out: IC50

Structure (SMILES)	Methemoglobin formation [1] [%]	IC50 [2, 21] [µg/mL]	Activity [3]	IC50 [4] [µM]	IC90 ([5]; Leishmania donovani) [µg/mL]	IC50 ([5]; Leishmania donovani) [µg/mL]	IC50 [6] [µg/mL]	IC50 [7] [µg/mL]	MBC [8]	MBC [9]	Activity [11]	MFC [12]	MIC [12]	Activity [13]	Activity [14]	Activity [15]	MIC [6] [µg/mL]	MIC [8]	IC50 [17] [µg/mL]	MIC [17] [µg/mL]	other results
COc1cc(NC(C)CCCNC(=O)C[C@@H](N)C(=O)NCCCC(C)Nc2cc(OC)cc3cccnc23)c2ncccc2c1.Cl (stereo partly specified)	7.25	3.3	Non-toxic	120	31	11.5	15	15	inactive	inactive	–	–	–	–	–	–	–	–	–	–	MIC [7]: 20 µg/mL; MIC [9]: inactive
COc1cc(NC(C)CCCNC(=O)NC(CCCNC(=N)N)C(=O)NCCCC(C)Nc2cc(OC)cc3cccnc23)c2ncccc2c1 (single isomer, unassigned; 36)	–	–	–	–	–	–	–	–	–	–	Active	inactive	inactive	inactive	inactive	inactive	–	–	–	–	Activity [10]: inactive
COc1cc(NC(C)CCCNC(=O)C[C@H](N)C(=O)NCCCC(C)Nc2cc(OC)cc3cccnc23)c2ncccc2c1.Cl (stereo partly specified)	5.4	4.76	Non-toxic	185	30	–	15	20	inactive	inactive	–	inactive	inactive	inactive	inactive	inactive	20	inactive	7.5	10	IC50 [16]: 3.8 µg/mL; IC50 [12]: Not Active; MFC [17]: 10 µg/mL
COc1cc(NC(C)CCCNC(=O)N[C@H](CCCCN)C(=O)NCCCC(C)Nc2cc(OC)cc3cccnc23)c2ncccc2c1.Cl (stereo partly specified)	2.8	–	Non-toxic	162	36	18.5	10	–	inactive	inactive	–	inactive	inactive	inactive	inactive	inactive	20	inactive	10	20	IC50 [8]: Not Active; IC50 [12]: Not Active; MFC [17]: 20 µg/mL
COc1cc(NC(C)CCCNC(=O)CC[C@H](N)C(=O)NCCCC(C)Nc2cc(OC)cc3cccnc23)c2ncccc2c1.Cl (stereo partly specified)	13.35	–	Non-toxic	85	35	16	15	15	inactive	inactive	Active	inactive	inactive	inactive	inactive	inactive	20	–	15	20	Activity [18]: Active; Activity [19]: Active; Activity [10]: Active; MIC [7]: 20 µg/mL; IC50 [12]: Not Active; MFC [17]: 20 µg/mL
COc1cc(NC(C)CCCNC(=O)CC[C@H](N)C(=O)NCCCC(C)Nc2cc(OC)cc3ccc(C(C)(C)C)nc23)c2nc(C(C)(C)C)ccc2c1.Cl (stereo partly specified)	3.3	4.7	Non-toxic	> 1000	10.7	3.9	8.5	–	inactive	–	inactive	–	–	–	–	–	20	inactive	–	–	IC50 [16]: 2.3 µg/mL; MBC [6]: 20 µg/mL; IC50 [8]: Not Active
CCCCCOc1c(OC)cc(NC(C)CCCNC(=S)NCCCC(C)Nc2cc(OC)c(OCCCCC)c3c(CC)ccnc23)c2nccc(CC)c12.Cl.Cl (stereo unspecified)	1.7	–	Non-toxic	> 1000	–	40	3.5	15	inactive	–	–	inactive	–	inactive	inactive	inactive	5	–	10	20	IC50 [2]: Not Active; IC50 [16]: 4.76 µg/mL; IC90 [5]: inactive; MBC [6]: 10 µg/mL; MIC [7]: 20 µg/mL; IC50 [20]: 10 µg/mL; MIC [20]: 20 µg/mL; MFC [17]: 20 µg/mL
COc1cc(NC(C)CCCNC(=O)C[C@H](N)C(=O)NCCCC(C)Nc2cc(OC)cc3ccc(C(C)(C)C)nc23)c2nc(C(C)(C)C)ccc2c1.Cl (stereo partly specified)	1.55	–	Non-toxic	140	33	15	6.5	–	inactive	–	inactive	inactive	inactive	inactive	inactive	inactive	–	inactive	10	20	IC50 [2]: Not Active; MBC [6]: 20 µg/mL; IC50 [8]: Not Active; IC50 [12]: Not Active; MFC [17]: 20 µg/mL
COc1cc(NC(C)CCCNC(=O)NC(CCCN)C(=O)NCCCC(C)Nc2cc(OC)cc3cccnc23)c2ncccc2c1 (single isomer, unassigned; 40)	–	–	–	–	–	–	–	–	inactive	inactive	–	inactive	inactive	inactive	inactive	inactive	–	inactive	–	–	–
CCCCCOc1c(OC)cc(NC(C)CCCNC(=O)NCCCC(C)Nc2cc(OC)c(OCCCCC)c3c(CC)ccnc23)c2nccc(CC)c12.Cl.Cl (stereo unspecified)	4.7	1.7	Non-toxic	80	7	3.5	8.5	–	inactive	inactive	–	–	–	–	–	–	20	inactive	–	–	IC50 [16]: 1.3 µg/mL; IC50 [8]: Not Active
COc1cc(NC(C)CCCNC(=O)N[C@@H](CCCN)C(=O)NCCCC(C)Nc2cc(OC)cc3ccc(C(C)(C)C)nc23)c2nc(C(C)(C)C)ccc2c1.Cl (stereo partly specified)	0.2	4	Non-toxic	152	33	18	6.5	15	inactive	–	–	inactive	inactive	inactive	inactive	inactive	20	–	15	20	MBC [6]: 20 µg/mL; IC50 [20]: 15 µg/mL
COc1cc(NC(C)CCCN)c2ncccc2c1 (stereo unspecified) [PRIMAQUINE]	10	–	Non-toxic	> 1000	–	–	–	–	–	–	inactive	–	–	–	–	–	–	–	–	–	Activity [18]: inactive; IC90 [5]: inactive
COc1cc(NC(C)CCCNC(=O)NC(CCCN)C(=O)NCCCC(C)Nc2cc(OC)cc3cccnc23)c2ncccc2c1 (single isomer, unassigned; 37)	–	–	–	–	–	–	–	–	–	–	inactive	inactive	inactive	inactive	inactive	inactive	–	–	–	–	–
COc1cc(NC(C)CCCNCC(=O)NCCCC(C)Nc2cc(OC)cc3ccc(C(C)(C)C)nc23)c2nc(C(C)(C)C)ccc2c1.Cl.Cl (stereo unspecified)	1.1	1.5	Non-toxic	75	7.8	2.9	15	15	inactive	inactive	–	–	–	–	–	–	20	inactive	–	–	IC50 [16]: 1.3 µg/mL
